Assay results taken from PubChem BioAssay AID743061 (The Scripps Research Institute Molecular Screening Center, 2013).

These compounds were tested against Methionine--tRNA ligase, mitochondrial (Homo sapiens) (UniProt Q96GW9) (assay: inhibitors of human mitochondrial MetRS, late-stage follow-up, selectivity assay for T. brucei MetRS inhibitor project, biochemical, radioactivity, round 1 (AID 743061;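 also: 0% = DMSO with full reaction and 100% = DMSO wells lacking tRNA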)). Details: recombinant human mtMetRS, [3H]Met tRNA charging, at 1 µM, stronger effect = higher value.
Summary of the method: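 Material – recombinant human mitochondrial methionyl-tRNA synthetase (MetRS) · Input – 13 nM enzyme · Also added – 240 nM [3H]methionine with bulk E. coli tRNA acceptor · Compound dosing – 10 and 1 µM · Schedule – 15 min preincubation, 1 h reaction, room temperature · Detection – scintillation counts of TCA-precipitated charged tRNA on filters · Benchmarks – high DMSO, low without tRNA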

Compound	inhibition [%]
O=C1CC(SCc2nc3ccccc3[nH]2)C(=O)N1c1cccc(Cl)c1 (centres undefined)	-4.5
Cn1c(CCNC(=O)c2ccc(Cl)cc2)nc2ccccc21	11.6
CC(=O)c1ccc(N2CCN(C(=O)CCCn3c(=O)[nH]c4ccc(Br)cc4c3=O)CC2)cc1	-14.1
O=C(CC(=O)Nc1cccc(Cl)c1)NN=Cc1ccccc1	-18.3
COc1cccc(NC(=O)CSc2nnc3c(n2)[nH]c2ccc(C)cc23)c1	49.7
O=C(NCc1nc2ccccc2[nH]1)C1=C[C@@H](c2ccccc2)C[C@@H](OCc2ccc(CO)cc2)O1	-16.8
O=C1CC(N(CCc2ccccc2)C(=S)Nc2ccccc2)C(=O)N1c1ccc(Br)cc1 (centres undefined)	-25.5
COc1ccc(CCN(C(=S)Nc2ccccc2)C2CC(=O)N(c3ccc(Cl)cc3)C2=O)cc1 (centres undefined)	10.6
CC(=O)c1cn(CC(=O)Nc2cccc(C(F)(F)F)c2)c2ccccc12	-20.4
Cc1ccc(C(=O)NCCc2nc3ccccc3[nH]2)cc1[N+](=O)[O-]	0.93
O=C(CN1CCSC1=NCc1ccccc1)c1ccc(Cl)c(Cl)c1	-25.1
CCN(C(=O)Cn1cc(C(=O)C(=O)N2CCOCC2)c2ccccc21)c1ccccc1	-12.3
Cc1ccc(NC(=O)CN(C)C(=O)CCSc2ccc(F)cc2)cc1	-35.7
O=C(CC=NOCc1ccc([N+](=O)[O-])cc1)Nc1ccc(Cl)cc1	-13
O=C(CCC(=O)Nc1cccc([N+](=O)[O-])c1)NN=Cc1cccs1	-28.9
CC(C)(C)[C@@H]1C=C(C(=O)NCc2nc3ccccc3[nH]2)O[C@H](OCc2ccc(CO)cc2)C1	-10.6
O=C(NNC(=O)c1cc(-c2ccc(Cl)c(Cl)c2)nc2ccccc12)Nc1ccccc1	-17.1
Cc1cccc(C(=O)NCCc2nc3ccccc3n2CCOc2ccccc2)c1	1.28
COc1ccc2[nH]c3nc(SCC(=O)Nc4ccc5c(c4)OCO5)nnc3c2c1	14.3
